For 23 compounds, MIC results are on record in ChEMBL document CHEMBL1143493, “Synthesis of 2-[3,5-substituted pyrazol-1-yl]-4,6-trisubstituted triazine derivatives as antimalarial agents” (2005).

Converted amounts (≈) assume the structure as drawn.

As usually defined, the MIC is the lowest concentration found to suppress growth.

This assay concerns Plasmodium falciparum. Nature of the assay: Minimum inhibitory concentration against Plasmodium falciparum NF-54 after 40 hrs. Type of assay: functional. In a few lines:
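Rieckmann-type microassay. NF-54 is kept in RPMI-1640 with 25 mM Hepes, 1% D-glucose, 0.23% NaHCO3 and 10% heat-inactivated human serum, then synchronized to ring stage with 5% D-sorbitol. Ring-stage parasites at about 1% parasitemia and 3% hematocrit are exposed in duplicate to […] for 36–40 h at 37 °C in a candle jar. Maturation is read on Giemsa smears. MIC is the concentration that completely blocks schizont maturation.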

As for `COc1ccc(-c2cc(SC)n(-c3nc(N4CCc5ccccc5C4)nc(N4CCc5ccccc5C4)n3)n2)cc1OC`, the MIC is 50 mg/L (≈ 84.5 µM).

The compound `COc1ccccc1CN1CCN(c2nc(N3CCN(Cc4ccccc4OC)CC3)nc(-n3nc(-c4ccc(OC)c(OC)c4)cc3SC)n2)CC1` yielded an MIC of 50 mg/L (≈ 67.8 µM).

`COc1ccc(-c2cc(SC)n(-c3nc(N4CCCCC4)nc(N4CCCCC4)n3)n2)cc1OC` had an MIC of 10 mg/L (≈ 20.2 µM).

`COc1cc(-c2cc(SC)n(-c3nc(NCCCN4CCOCC4)nc(NCCCN4CCOCC4)n3)n2)cc(OC)c1OC`: it took 10 mg/L (≈ 15.5 µM) to inhibit growth (MIC).

`COc1cc(-c2cc(SC)n(-c3nc(N4CCN(Cc5ccccc5)CC4)nc(N4CCN(Cc5ccccc5)CC4)n3)n2)cc(OC)c1OC` yielded an MIC of 50 mg/L (≈ 70.6 µM).

The compound `COc1cc(-c2cc(SC)n(-c3nc(NCCN4CCOCC4)nc(NCCN4CCOCC4)n3)n2)cc(OC)c1OC` registered an MIC of 1 mg/L (≈ 1.62 µM). Against the preceding compound, the MIC is about 50-fold lower.

For `COc1cc(-c2cc(SC)n(-c3nc(N4CCc5ccccc5C4)nc(N4CCc5ccccc5C4)n3)n2)cc(OC)c1OC`, the MIC was more than 50 mg/L.

The compound `COc1cc(-c2cc(SC)n(-c3nc(N4CCCCC4)nc(N4CCCCC4)n3)n2)cc(OC)c1OC` returned an MIC of more than 50 mg/L.

Consider `COc1cc(-c2cc(SC)n(-c3nc(N4CCN(c5ccccc5)CC4)nc(N4CCN(c5ccccc5)CC4)n3)n2)cc(OC)c1OC`, for which the lowest concentration to inhibit growth (MIC) was 50 mg/L (≈ 73.5 µM).

For `COc1ccc(-c2cc(SC)n(-c3nc(NCCCN4CCOCC4)nc(NCCCN4CCOCC4)n3)n2)cc1OC`, the MIC amounted to 10 mg/L (≈ 16.3 µM).

`COc1ccc(-c2cc(SC)n(-c3nc(NCCN4CCOCC4)nc(NCCN4CCOCC4)n3)n2)cc1OC`: the minimum inhibitory concentration (MIC) is 2 mg/L (≈ 3.41 µM).

In turn, `CC1(C)N=C(N)N=C(N)N1c1ccc(Cl)cc1` [CYCLOGUANIL] showed a minimal inhibitory concentration (MIC) of 64 mg/L (≈ 254 µM).

In turn, `COc1cc(-c2cc(SC)n(-c3nc(NCc4ccccc4)nc(NCc4ccccc4)n3)n2)cc(OC)c1OC` showed an MIC of 2 mg/L (≈ 3.51 µM). Compared with the last compound, the MIC is about 32-fold lower.

For the compound `COc1ccccc1CN1CCN(c2nc(N3CCN(Cc4ccccc4OC)CC3)nc(-n3nc(-c4cc(OC)c(OC)c(OC)c4)cc3SC)n2)CC1`, the MIC was 50 mg/L (≈ 65.1 µM).

`COc1ccc(-c2cc(SC)n(-c3nc(N4CCN(Cc5ccccc5)CC4)nc(N4CCN(Cc5ccccc5)CC4)n3)n2)cc1OC` came in with an MIC of 2 mg/L (≈ 2.95 µM).

With `COc1ccc(-c2cc(SC)n(-c3nc(N4CCOCC4)nc(N4CCOCC4)n3)n2)cc1OC`, the minimum inhibitory concentration (MIC) is 10 mg/L (≈ 20 µM). This MIC lies about 5-fold higher than the previous one.

With `COc1ccc(-c2cc(SC)n(-c3nc(NC4CCCCC4)nc(NC4CCCCC4)n3)n2)cc1OC`, inhibition of growth (MIC) required 50 mg/L (≈ 95.5 µM).

The compound `COc1ccc(-c2cc(SC)n(-c3nc(Nc4ccccc4C)nc(Nc4ccccc4C)n3)n2)cc1OC` yielded an MIC of 10 mg/L (≈ 18.5 µM).

In the case of `COc1cc(-c2cc(SC)n(-c3nc(Nc4ccccc4C)nc(Nc4ccccc4C)n3)n2)cc(OC)c1OC`, the lowest concentration to inhibit growth (MIC) was 1 mg/L (≈ 1.76 µM).

Regarding `COc1ccc(-c2cc(SC)n(-c3nc(N4CCN(c5ccccc5)CC4)nc(N4CCN(c5ccccc5)CC4)n3)n2)cc1OC`, the MIC amounted to 10 mg/L (≈ 15.4 µM).

For `COc1ccc(-c2cc(SC)n(-c3nc(NCc4ccccc4)nc(NCc4ccccc4)n3)n2)cc1OC`, the MIC was more than 50 mg/L.

Compound `COc1cc(-c2cc(SC)n(-c3nc(N4CCOCC4)nc(N4CCOCC4)n3)n2)cc(OC)c1OC` displayed an MIC of more than 50 mg/L.

The compound `COc1cc(-c2cc(SC)n(-c3nc(NC4CCCCC4)nc(NC4CCCCC4)n3)n2)cc(OC)c1OC` yielded an MIC of 2 mg/L (≈ 3.61 µM).
